# From publication PMC5114172 (Journal of applied toxicology : JAT, 2016)
# Legend:
# PBMCs with Granulocytes = experiment: Cell viability, trypan blue exclusion; type: cell-based, human; details: for Percent Viable Cells: PBMCs with Granulocytes
# PBMCs plus Granulocytes = experiment: IL-1β secretion assay; type: cell-based, human; details: for Interleukin 1 beta secreted: PBMCs plus Granulocytes
# In short: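 NK cells, MD-PBMCs, PBMCs or granulocytes (1.5 million/mL) or PBMC+granulocytes (0.75 million/mL each), per donor, exposed 24 h, 48 h or 6 days to 0.05–5 μM test compound diluted from DMSO stock, with DMSO controls. Supernatants kept at −70 °C. IL-1β by sandwich ELISA: HRP detection antibody, acid-stopped substrate, A450 against standards. Detection limit 3 pg/mL; triplicates; ANOVA then t test versus control, p<0.05.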
structure (smiles),measurement,setting,value
"CCC[CH2][Sn][CH2]CCC [DBT, Dibutyltin]",average decrease in viability,"PBMCs with Granulocytes; PBMC+granulocytes, 24 h, 5 μM DBT",16%
same,Percent Viable Cells,"PBMCs with Granulocytes; 24 h, 0.05 μM DBT",94±3%
same,Percent Viable Cells,"PBMCs with Granulocytes; 24 h, 0.1 μM DBT",93±6%
same,Percent Viable Cells,"PBMCs with Granulocytes; 24 h, 0.25 μM DBT",93±4%
same,Percent Viable Cells,"PBMCs with Granulocytes; 24 h, 0.5 μM DBT",94±5%
same,Percent Viable Cells,"PBMCs with Granulocytes; 24 h, 1 μM DBT",88±6%
same,Percent Viable Cells,"PBMCs with Granulocytes; 24 h, 2.5 μM DBT",84±8%
same,Percent Viable Cells,"PBMCs with Granulocytes; 24 h, 5 μM DBT",77±4 %
same,Percent Viable Cells,"PBMCs with Granulocytes; 48 h, 0.05 μM DBT",93±5%
same,Percent Viable Cells,"PBMCs with Granulocytes; 48 h, 0.1 μM DBT",94±2%
same,Percent Viable Cells,"PBMCs with Granulocytes; 48 h, 0.25 μM DBT",93±5%
same,Percent Viable Cells,"PBMCs with Granulocytes; 48 h, 0.5 μM DBT",92±2%
same,Percent Viable Cells,"PBMCs with Granulocytes; 48 h, 1 μM DBT",88±10%
same,Percent Viable Cells,"PBMCs with Granulocytes; 48 h, 2.5 μM DBT",50±29%
same,Percent Viable Cells,"PBMCs with Granulocytes; 48 h, 5 μM DBT",49±12 %
same,Percent Viable Cells,"PBMCs with Granulocytes; 6 day, 0.05 μM DBT",80±7%
same,Percent Viable Cells,"PBMCs with Granulocytes; 6 day, 0.1 μM DBT",72±10%
same,Percent Viable Cells,"PBMCs with Granulocytes; 6 day, 0.25 μM DBT",74±8%
same,Percent Viable Cells,"PBMCs with Granulocytes; 6 day, 0.5 μM DBT",54±10 %
same,Percent Viable Cells,"PBMCs with Granulocytes; 6 day, 1 μM DBT",50±12 %
same,Percent Viable Cells,"PBMCs with Granulocytes; 6 day, 2.5 μM DBT",32±15 %
same,Percent Viable Cells,"PBMCs with Granulocytes; 6 day, 5 μM DBT",37±10 %
same,effect on viability compared to the control,"PBMCs with Granulocytes; PBMCs+granulocytes, 24 h, 0.05–2.5 μM DBT",no effect
same,Interleukin 1 beta secreted,"PBMCs plus Granulocytes; donor F148, 24 h, 0.05 μM DBT",4217 ± 397 pg/mL
same,Interleukin 1 beta secreted,"PBMCs plus Granulocytes; donor F148, 24 h, 0.1 μM DBT",3060 ± 191 pg/mL
same,Interleukin 1 beta secreted,"PBMCs plus Granulocytes; donor F148, 24 h, 0.25 μM DBT",3344 ± 212 pg/mL
same,Interleukin 1 beta secreted,"PBMCs plus Granulocytes; donor F148, 24 h, 0.5 μM DBT",7275 ± 2061 pg/mL
same,Interleukin 1 beta secreted,"PBMCs plus Granulocytes; donor F148, 24 h, 1 μM DBT",2011 ± 148 pg/mL
same,Interleukin 1 beta secreted,"PBMCs plus Granulocytes; donor F148, 24 h, 2.5 μM DBT",736 ± 552 pg/mL
same,Interleukin 1 beta secreted,"PBMCs plus Granulocytes; donor F148, 24 h, 5 μM DBT",197 ± 78 pg/mL
same,Interleukin 1 beta secreted,"PBMCs plus Granulocytes; donor F148, 48 h, 0.05 μM DBT",646 ± 25 pg/mL
same,Interleukin 1 beta secreted,"PBMCs plus Granulocytes; donor F148, 48 h, 0.1 μM DBT",864 ± 11 pg/mL
same,Interleukin 1 beta secreted,"PBMCs plus Granulocytes; donor F148, 48 h, 0.25 μM DBT",1017 ± 76 pg/mL
same,Interleukin 1 beta secreted,"PBMCs plus Granulocytes; donor F148, 48 h, 0.5 μM DBT",1191 ± 200 pg/mL
same,Interleukin 1 beta secreted,"PBMCs plus Granulocytes; donor F148, 48 h, 1 μM DBT",491 ± 26 pg/mL
same,Interleukin 1 beta secreted,"PBMCs plus Granulocytes; donor F148, 6 day, 0.5 μM DBT",3 ± 1 pg/mL
same,Interleukin 1 beta secreted,"PBMCs plus Granulocytes; donor F154, 24 h, 0.05 μM DBT",1364 ± 181 pg/mL
same,Interleukin 1 beta secreted,"PBMCs plus Granulocytes; donor F154, 24 h, 0.1 μM DBT",1059 ± 141 pg/mL
same,Interleukin 1 beta secreted,"PBMCs plus Granulocytes; donor F154, 24 h, 0.25 μM DBT",835 ± 38 pg/mL
same,Interleukin 1 beta secreted,"PBMCs plus Granulocytes; donor F154, 24 h, 0.5 μM DBT",538 ± 33 pg/mL
same,Interleukin 1 beta secreted,"PBMCs plus Granulocytes; donor F154, 24 h, 1 μM DBT",386 ± 157 pg/mL
same,Interleukin 1 beta secreted,"PBMCs plus Granulocytes; donor F154, 48 h, 0.05 μM DBT",358 ± 88 pg/mL
same,Interleukin 1 beta secreted,"PBMCs plus Granulocytes; donor F154, 48 h, 0.1 μM DBT",346 ± 40 pg/mL
same,Interleukin 1 beta secreted,"PBMCs plus Granulocytes; donor F154, 48 h, 0.25 μM DBT",372 ± 47 pg/mL
same,Interleukin 1 beta secreted,"PBMCs plus Granulocytes; donor F154, 48 h, 0.5 μM DBT",372 ± 24 pg/mL
same,Interleukin 1 beta secreted,"PBMCs plus Granulocytes; donor F154, 48 h, 1 μM DBT",322 ± 11 pg/mL
same,Interleukin 1 beta secreted,"PBMCs plus Granulocytes; donor F154, 48 h, 2.5 μM DBT",321 ± 35 pg/mL
same,Interleukin 1 beta secreted,"PBMCs plus Granulocytes; donor F154, 48 h, 5 μM DBT",321 ± 20 pg/mL
same,Interleukin 1 beta secreted,"PBMCs plus Granulocytes; donor F154, 6 day, 0.05 μM DBT",65 ± 34 pg/mL
same,Interleukin 1 beta secreted,"PBMCs plus Granulocytes; donor F154, 6 day, 0.1 μM DBT",31 ± 16 pg/mL
same,Interleukin 1 beta secreted,"PBMCs plus Granulocytes; donor F154, 6 day, 0.25 μM DBT",8 ± 1 pg/mL
same,Interleukin 1 beta secreted,"PBMCs plus Granulocytes; donor F154, 6 day, 0.5 μM DBT",11 ± 0 pg/mL
same,Interleukin 1 beta secreted,"PBMCs plus Granulocytes; donor F154, 6 day, 1 μM DBT",10 ± 0 pg/mL
same,Interleukin 1 beta secreted,"PBMCs plus Granulocytes; donor F154, 6 day, 2.5 μM DBT",3 ± 0 pg/mL
same,Interleukin 1 beta secreted,"PBMCs plus Granulocytes; donor F159, 24 h, 0.05 μM DBT",438 ± 18 pg/mL
same,Interleukin 1 beta secreted,"PBMCs plus Granulocytes; donor F159, 24 h, 0.1 μM DBT",375 ± 28 pg/mL
same,Interleukin 1 beta secreted,"PBMCs plus Granulocytes; donor F159, 24 h, 0.25 μM DBT",648 ± 18 pg/mL
same,Interleukin 1 beta secreted,"PBMCs plus Granulocytes; donor F159, 24 h, 0.5 μM DBT",620 ± 40 pg/mL
same,Interleukin 1 beta secreted,"PBMCs plus Granulocytes; donor F159, 24 h, 1 μM DBT",617 ± 74 pg/mL
same,Interleukin 1 beta secreted,"PBMCs plus Granulocytes; donor F159, 24 h, 2.5 μM DBT",87 ± 12 pg/mL
same,Interleukin 1 beta secreted,"PBMCs plus Granulocytes; donor F159, 48 h, 0.05 μM DBT",109 ± 93 pg/mL
same,Interleukin 1 beta secreted,"PBMCs plus Granulocytes; donor F159, 48 h, 0.1 μM DBT",48 ± 8 pg/mL
same,Interleukin 1 beta secreted,"PBMCs plus Granulocytes; donor F159, 48 h, 0.25 μM DBT",141 ± 16 pg/mL
same,Interleukin 1 beta secreted,"PBMCs plus Granulocytes; donor F159, 48 h, 0.5 μM DBT",226 ± 16 pg/mL
same,Interleukin 1 beta secreted,"PBMCs plus Granulocytes; donor F159, 48 h, 1 μM DBT",311 ± 39 pg/mL
same,Interleukin 1 beta secreted,"PBMCs plus Granulocytes; donor F159, 48 h, 2.5 μM DBT",505 ± 54 pg/mL
same,Interleukin 1 beta secreted,"PBMCs plus Granulocytes; donor F159, 48 h, 5 μM DBT",192 ± 15 pg/mL
same,Interleukin 1 beta secreted,"PBMCs plus Granulocytes; donor F159, 6 day, 0.05 μM DBT",3 ± 2 pg/mL
same,Interleukin 1 beta secreted,"PBMCs plus Granulocytes; donor F159, 6 day, 0.1 μM DBT",3 ± 2 pg/mL
same,Interleukin 1 beta secreted,"PBMCs plus Granulocytes; donor F159, 6 day, 0.5 μM DBT",5 ± 1 pg/mL
same,Interleukin 1 beta secreted,"PBMCs plus Granulocytes; donor F159, 6 day, 1 μM DBT",5 ± 1 pg/mL
same,Interleukin 1 beta secreted,"PBMCs plus Granulocytes; donor F159, 6 day, 2.5 μM DBT",7 ± 1 pg/mL
same,Interleukin 1 beta secreted,"PBMCs plus Granulocytes; donor F173, 24 h, 0.05 μM DBT",150 ± 26 pg/mL
same,Interleukin 1 beta secreted,"PBMCs plus Granulocytes; donor F173, 24 h, 0.1 μM DBT",168 ± 34 pg/mL
same,Interleukin 1 beta secreted,"PBMCs plus Granulocytes; donor F173, 24 h, 0.25 μM DBT",146 ± 12 pg/mL
same,Interleukin 1 beta secreted,"PBMCs plus Granulocytes; donor F173, 24 h, 0.5 μM DBT",165 ± 13 pg/mL
same,Interleukin 1 beta secreted,"PBMCs plus Granulocytes; donor F173, 24 h, 1 μM DBT",632 ± 19 pg/mL
same,Interleukin 1 beta secreted,"PBMCs plus Granulocytes; donor F173, 24 h, 2.5 μM DBT",287 ± 22 pg/mL
same,Interleukin 1 beta secreted,"PBMCs plus Granulocytes; donor F173, 24 h, 5 μM DBT",140 ± 10 pg/mL
same,Interleukin 1 beta secreted,"PBMCs plus Granulocytes; donor F173, 48 h, 0.05 μM DBT",57 ± 35 pg/mL
same,Interleukin 1 beta secreted,"PBMCs plus Granulocytes; donor F173, 48 h, 0.1 μM DBT",17 ± 2 pg/mL
same,Interleukin 1 beta secreted,"PBMCs plus Granulocytes; donor F173, 48 h, 0.25 μM DBT",42 ± 6 pg/mL
same,Interleukin 1 beta secreted,"PBMCs plus Granulocytes; donor F173, 48 h, 0.5 μM DBT",32 ± 1 pg/mL
same,Interleukin 1 beta secreted,"PBMCs plus Granulocytes; donor F173, 48 h, 1 μM DBT",160 ± 2 pg/mL
same,Interleukin 1 beta secreted,"PBMCs plus Granulocytes; donor F173, 48 h, 2.5 μM DBT",124 ± 3 pg/mL
same,Interleukin 1 beta secreted,"PBMCs plus Granulocytes; donor F173, 48 h, 5 μM DBT",63 ± 1 pg/mL
same,average of the maximum fold increase in IL-β secretion,"PBMCs plus Granulocytes; PBMCs+granulocytes, 24 h, across donors",3.8 fold
same,fold increase in IL-1β secretion,"PBMCs plus Granulocytes; PBMCs+granulocytes, donor F159, 24 h, 0.25 μM DBT",1.9 fold
same,fold increase in IL-1β secretion,"PBMCs plus Granulocytes; PBMCs+granulocytes, donor F159, 24 h, 0.5 μM DBT",1.8 fold
same,fold increase in IL-1β secretion,"PBMCs plus Granulocytes; PBMCs+granulocytes, donor F159, 24 h, 1 μM DBT",1.8 fold
same,fold increase in IL-1β secretion,"PBMCs plus Granulocytes; PBMCs+granulocytes, donor F159, 48 h, 0.25 μM DBT",35 fold
same,fold increase in IL-1β secretion,"PBMCs plus Granulocytes; PBMCs+granulocytes, donor F159, 48 h, 0.5 μM DBT",56 fold
same,fold increase in IL-1β secretion,"PBMCs plus Granulocytes; PBMCs+granulocytes, donor F159, 48 h, 1 μM DBT",77 fold
